Assay results taken from ChEMBL document CHEMBL4270612, “Discovery of dual GyrB/ParE inhibitors active against Gram-negative bacteria” (Eur J Med Chem, 2018).
Converted amounts (≈) assume the structure as drawn.

Key:
[1] = molecular target: DNA gyrase subunit B (Escherichia coli, UniProt P0AES6); test: Inhibition of Escherichia coli GyrB (1 to 220 residues) expressed in Escherichia coli BL21(DE3)
[2] = molecular target: DNA topoisomerase 4 subunit B (Escherichia coli K-12, UniProt P20083); test: Inhibition of Escherichia coli ParE
Sequence of DNA topoisomerase 4 subunit B (P20083 whole entry): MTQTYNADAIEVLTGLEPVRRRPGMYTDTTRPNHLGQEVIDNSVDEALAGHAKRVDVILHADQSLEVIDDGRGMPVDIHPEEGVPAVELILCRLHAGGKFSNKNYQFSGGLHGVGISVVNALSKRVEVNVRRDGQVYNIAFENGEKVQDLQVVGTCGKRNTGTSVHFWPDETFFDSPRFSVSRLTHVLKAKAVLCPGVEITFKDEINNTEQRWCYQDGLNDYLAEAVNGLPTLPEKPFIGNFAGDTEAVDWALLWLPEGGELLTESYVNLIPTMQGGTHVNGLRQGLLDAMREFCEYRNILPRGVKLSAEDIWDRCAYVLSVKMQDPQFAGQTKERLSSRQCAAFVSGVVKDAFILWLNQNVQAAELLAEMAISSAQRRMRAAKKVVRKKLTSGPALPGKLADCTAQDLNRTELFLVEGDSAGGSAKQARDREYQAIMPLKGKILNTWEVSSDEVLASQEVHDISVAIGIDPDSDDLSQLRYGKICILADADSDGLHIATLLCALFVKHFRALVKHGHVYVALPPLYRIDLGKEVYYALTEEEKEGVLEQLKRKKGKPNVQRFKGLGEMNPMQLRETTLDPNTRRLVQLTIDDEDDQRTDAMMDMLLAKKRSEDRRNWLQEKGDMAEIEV

[3] = tested on: Pseudomonas aeruginosa; test: Antibacterial activity against Pseudomonas aeruginosa PAO1 after 24 hrs by broth microdilution method; type: functional; conditions: PAO1, 24 h
How it was run: (§1)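 Broth microdilution per CLSI. Bacterial suspension adjusted to 1×10^6 CFU/mL in cation-adjusted Mueller–Hinton broth and mixed 1:1 with 2-fold serial compound dilutions. Final DMSO 2.5% v/v. Plates incubated at 35 °C with shaking at 140 rpm for 24 h.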

[4] = tested on: Pseudomonas aeruginosa; test: Antibacterial activity against Pseudomonas aeruginosa harboring MexABCDXY deletion mutant after 24 hrs by broth microdilution method; type: functional
How it was run: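 Broth microdilution per CLSI. Bacterial suspensions adjusted to 1×10^6 CFU/mL in cation-adjusted Mueller–Hinton broth, mixed 1:1 with 2-fold serial compound dilutions (final DMSO 2.5% v/v). Incubation 35 °C, 140 rpm, 24 h.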

[5] = tested on: Escherichia coli; test: Antibacterial activity against Escherichia coli after 24 hrs by broth microdilution method; type: functional; how it was run: as §1
[6] = tested on: Escherichia coli; test: Antibacterial activity against tolC deficient Escherichia coli after 24 hrs by broth microdilution method; type: functional
How it was run: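 Broth microdilution per CLSI guidelines. Inoculum adjusted to 1×10^6 CFU/mL in cation-adjusted Mueller–Hinton broth, added 1:1 to 2-fold serial compound dilutions; final DMSO 2.5% v/v. Plates incubated 35 °C, 140 rpm, 24 h.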

[7] = Dissociation constant, acidic pKa of compound by pH metric method; type: physicochemical
How it was run: (§2)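 Potentiometric (pH-metric) titration on an automated titrator, Gold Standard pH metric assay, run in triplicate.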

[8] = Dissociation constant, basic pKa of compound by pH metric method; type: physicochemical; how it was run: as §2
[9] = Dissociation constant, pKa of compound by pH metric method; type: physicochemical; how it was run: as §2
[10] = Growth inhibition of human A549 cells; type: cell-based
[11] = tested on: Escherichia coli; test: Selectivity ratio of IC50 for Escherichia coli ParE to IC50 for Escherichia coli GyrB (1 to 220 residues) expressed in Escherichia coli BL21(DE3)
[12] = tested on: Pseudomonas aeruginosa; test: Antibacterial activity against Pseudomonas aeruginosa ARC003 after 24 hrs by broth microdilution method; type: functional; conditions: ARC003, 24 h; how it was run: as §1
[13] = tested on: Pseudomonas aeruginosa; test: Antibacterial activity against Pseudomonas aeruginosa ARC3504 after 24 hrs by broth microdilution method; type: functional; conditions: ARC3504, 24 h; how it was run: as §1
[14] = tested on: Pseudomonas aeruginosa; test: Antibacterial activity against Pseudomonas aeruginosa ARC3505 after 24 hrs by broth microdilution method; type: functional; conditions: ARC3505, 24 h; how it was run: as §1
[15] = tested on: Pseudomonas aeruginosa; test: Antibacterial activity against Pseudomonas aeruginosa ARC3506 after 24 hrs by broth microdilution method; type: functional; conditions: ARC3506, 24 h; how it was run: as §1
[16] = tested on: Pseudomonas aeruginosa; test: Antibacterial activity against Pseudomonas aeruginosa ARC3509 after 24 hrs by broth microdilution method; type: functional; conditions: ARC3509, 24 h; how it was run: as §1
[17] = tested on: Pseudomonas aeruginosa; test: Antibacterial activity against Pseudomonas aeruginosa ARC3606 after 24 hrs by broth microdilution method; type: functional; conditions: ARC3606, 24 h; how it was run: as §1
[18] = tested on: Pseudomonas aeruginosa; test: Antibacterial activity against Pseudomonas aeruginosa ARC3607 after 24 hrs by broth microdilution method; type: functional; conditions: ARC3607, 24 h; how it was run: as §1
[19] = tested on: Pseudomonas aeruginosa; test: Antibacterial activity against Pseudomonas aeruginosa ARC3611 after 24 hrs by broth microdilution method; type: functional; conditions: ARC3611, 24 h; how it was run: as §1
[20] = tested on: Pseudomonas aeruginosa; test: Antibacterial activity against Pseudomonas aeruginosa ARC3612 after 24 hrs by broth microdilution method; type: functional; conditions: ARC3612, 24 h; how it was run: as §1
[21] = tested on: Pseudomonas aeruginosa; test: Antibacterial activity against Pseudomonas aeruginosa ARC3729 after 24 hrs by broth microdilution method; type: functional; conditions: ARC3729, 24 h; how it was run: as §1
[22] = tested on: Pseudomonas aeruginosa; test: Antibacterial activity against Pseudomonas aeruginosa ARC3916 after 24 hrs by broth microdilution method; type: functional; conditions: ARC3916, 24 h; how it was run: as §1
[23] = tested on: Pseudomonas aeruginosa; test: Antibacterial activity against Pseudomonas aeruginosa ARC4060 after 24 hrs by broth microdilution method; type: functional; conditions: ARC4060, 24 h; how it was run: as §1
[24] = tested on: Acinetobacter baumannii; test: Antibacterial activity against Acinetobacter baumannii ARC2674 after 24 hrs by broth microdilution method; type: functional; conditions: ARC2674, 24 h; how it was run: as §1
[25] = tested on: Acinetobacter baumannii; test: Antibacterial activity against Acinetobacter baumannii ARC2728 after 24 hrs by broth microdilution method; type: functional; conditions: ARC2728, 24 h; how it was run: as §1
[26] = tested on: Acinetobacter baumannii; test: Antibacterial activity against Acinetobacter baumannii ARC2779 after 24 hrs by broth microdilution method; type: functional; conditions: ARC2779, 24 h; how it was run: as §1
[27] = tested on: Acinetobacter baumannii; test: Antibacterial activity against Acinetobacter baumannii ARC2782 after 24 hrs by broth microdilution method; type: functional; conditions: ARC2782, 24 h; how it was run: as §1
[28] = tested on: Acinetobacter baumannii; test: Antibacterial activity against Acinetobacter baumannii ARC3485 after 24 hrs by broth microdilution method; type: functional; conditions: ARC3485, 24 h; how it was run: as §1
[29] = tested on: Acinetobacter baumannii; test: Antibacterial activity against Acinetobacter baumannii ARC3486 after 24 hrs by broth microdilution method; type: functional; conditions: ARC3486, 24 h; how it was run: as §1
[30] = tested on: Acinetobacter baumannii; test: Antibacterial activity against Acinetobacter baumannii ARC3489 after 24 hrs by broth microdilution method; type: functional; conditions: ARC3489, 24 h; how it was run: as §1
[31] = tested on: Acinetobacter baumannii; test: Antibacterial activity against Acinetobacter baumannii ARC3493 after 24 hrs by broth microdilution method; type: functional; conditions: ARC3493, 24 h; how it was run: as §1
[32] = tested on: Acinetobacter baumannii; test: Antibacterial activity against Acinetobacter baumannii ARC3495 after 24 hrs by broth microdilution method; type: functional; conditions: ARC3495, 24 h; how it was run: as §1
[33] = tested on: Acinetobacter baumannii; test: Antibacterial activity against Acinetobacter baumannii ARC3513 after 24 hrs by broth microdilution method; type: functional; conditions: ARC3513, 24 h; how it was run: as §1
[34] = tested on: Acinetobacter baumannii; test: Antibacterial activity against Acinetobacter baumannii ARC3515 after 24 hrs by broth microdilution method; type: functional; conditions: ARC3515, 24 h; how it was run: as §1
[35] = tested on: Acinetobacter baumannii; test: Antibacterial activity against Acinetobacter baumannii ARC3657 after 24 hrs by broth microdilution method; type: functional; conditions: ARC3657, 24 h; how it was run: as §1
[36] = tested on: Acinetobacter baumannii; test: Antibacterial activity against Acinetobacter baumannii ARC3658 after 24 hrs by broth microdilution method; type: functional; conditions: ARC3658, 24 h; how it was run: as §1
[37] = tested on: Acinetobacter baumannii; test: Antibacterial activity against Acinetobacter baumannii ARC3659 after 24 hrs by broth microdilution method; type: functional; conditions: ARC3659, 24 h; how it was run: as §1
[38] = tested on: Acinetobacter baumannii; test: Antibacterial activity against Acinetobacter baumannii ARC3882 after 24 hrs by broth microdilution method; type: functional; conditions: ARC3882, 24 h; how it was run: as §1

CCNC(=O)Nc1cc(-c2nc(C(F)(F)F)cs2)c(-c2cc(-c3nnn[nH]3)cnc2N2C3CCC2CN(C)C3)cn1
IC50 [1]: 9 nM
IC50 [2]: 4 nM
MIC [3]: > 50 µg/mL
MIC [4]: > 50 µg/mL
MIC [5]: > 50 µg/mL
MIC [6]: 36 µg/mL (≈ 61.5 µM)
pKa [7]: 3.6
pKa [8]: 7.8

CCNC(=O)Nc1cc(-c2nc(C(F)(F)F)cs2)c(-c2cc(C(=O)NS(C)(=O)=O)cnc2N2C3CCC2CN(C)C3)cn1
IC50 [1]: 8 nM
IC50 [2]: 9 nM
MIC [3]: > 50 µg/mL
MIC [4]: > 50 µg/mL
MIC [5]: > 50 µg/mL
MIC [6]: > 50 µg/mL
pKa [7]: 3.2
pKa [8]: 7.6

CCNC(=O)Nc1cc(-c2nc(C(F)(F)F)cs2)c(-c2cc3ncccc3nc2N2CC3CCCC(C2)N3)cn1
IC50 [1]: 14 nM
IC50 [2]: 25 nM
MIC [3]: > 60 µg/mL
MIC [4]: 0.55 µg/mL (≈ 0.967 µM)
MIC [5]: 9.09 µg/mL (≈ 16 µM)
MIC [6]: 0.28 µg/mL (≈ 0.492 µM)
pKa [9]: 9.2
GI50 [10]: > 50000 nM

CCNC(=O)Nc1cc(-c2nc(C(F)(F)F)cs2)c(-c2cc(C(=O)O)cnc2N2C3CCC2CN(C)C3)cn1
IC50 [1]: 6 nM
IC50 [2]: 8 nM
MIC [3]: 9 µg/mL (≈ 16 µM)
MIC [4]: 4.48 µg/mL (≈ 7.98 µM)
MIC [5]: 9 µg/mL (≈ 16 µM)
MIC [6]: 1.12 µg/mL (≈ 1.99 µM)
pKa [7]: 3.5
pKa [8]: 7.4
GI50 [10]: > 50000 nM

CCNC(=O)Nc1cc(-c2nc(C(F)(F)F)cs2)c(-c2cncc(C(=O)O)c2)cn1
IC50 [1]: 6 nM
IC50 [2]: 700 nM
Ratio IC50 [11]: 100
MIC [3]: > 100 µg/mL
MIC [4]: > 100 µg/mL
MIC [5]: > 100 µg/mL
MIC [6]: > 100 µg/mL
pKa [9]: 3.5

C[C@@H](O)[C@H]1C(=O)N2C(C(=O)O)=C(S[C@@H]3CN[C@H](C(=O)N(C)C)C3)[C@H](C)[C@H]12 [MEROPENEM]
MIC [12]: 0.25 µg/mL (≈ 0.652 µM)
MIC [13]: 4 µg/mL (≈ 10.4 µM)
MIC [14]: 2 µg/mL (≈ 5.22 µM)
MIC [15]: 8 µg/mL (≈ 20.9 µM)
MIC [16]: 16 µg/mL (≈ 41.7 µM)
MIC [17]: 4 µg/mL (≈ 10.4 µM)
MIC [18]: 8 µg/mL (≈ 20.9 µM)
MIC [19]: 4 µg/mL (≈ 10.4 µM)
MIC [20]: 32 µg/mL (≈ 83.4 µM)
MIC [21]: 32 µg/mL (≈ 83.4 µM)
MIC [22]: 32 µg/mL (≈ 83.4 µM)
MIC [23]: 16 µg/mL (≈ 41.7 µM)
MIC [24]: 16 µg/mL (≈ 41.7 µM)
MIC [25]: 0.25 µg/mL (≈ 0.652 µM)
MIC [26]: 16 µg/mL (≈ 41.7 µM)
MIC [27]: 16 µg/mL (≈ 41.7 µM)
MIC [28]: 32 µg/mL (≈ 83.4 µM)
MIC [29]: > 64 µg/mL
MIC [30]: 4 µg/mL (≈ 10.4 µM)
MIC [31]: > 64 µg/mL
MIC [32]: > 64 µg/mL
MIC [33]: 32 µg/mL (≈ 83.4 µM)
MIC [34]: 4 µg/mL (≈ 10.4 µM)
MIC [35]: 1 µg/mL (≈ 2.61 µM)
MIC [36]: 32 µg/mL (≈ 83.4 µM)
MIC [37]: 16 µg/mL (≈ 41.7 µM)
MIC [38]: > 64 µg/mL

CCNC(=O)Nc1cc(-c2nc(C(F)(F)F)cs2)c(-c2cc(C(=O)O)ccc2N2C3CCC2CN(C)C3)cn1
IC50 [1]: 9 nM
IC50 [2]: 10 nM
MIC [3]: 9 µg/mL (≈ 16.1 µM)
MIC [4]: 4.46 µg/mL (≈ 7.96 µM)
MIC [5]: 9 µg/mL (≈ 16.1 µM)
MIC [6]: 1.12 µg/mL (≈ 2 µM)
pKa [7]: 4.4
pKa [8]: 8.2
GI50 [10]: > 25000 nM

CCNC(=O)Nc1cc(-c2nc(C(F)(F)F)cs2)c(-c2cc(-c3n[nH]c(=O)o3)cnc2N2[C@@H]3CC[C@H]2C[C@@H](N)C3)cn1
IC50 [1]: 4 nM
IC50 [2]: 12 nM
MIC [3]: > 50 µg/mL
MIC [4]: 0.6 µg/mL (≈ 0.997 µM)
MIC [5]: > 50 µg/mL
MIC [6]: 4.8 µg/mL (≈ 7.98 µM)
pKa [7]: 6.8
pKa [8]: 9.5
